Results taken from ChEMBL document CHEMBL1156171, “N-aryltriazole ribonucleosides with potent antiproliferative activity against drug-resistant pancreatic cancer” (2010).
Active and inactive are the calls of the source. The calls are words filed in the database; no cut-off is given here.

Columns and labels:
MIA PaCa-2 [1] = experiment: Antiproliferative activity against human MIAPaCa2 cells assessed as cell viability at 50 uM after 48 hrs by MTT assay; format: functional; conditions: MIA PaCa-2, 48 h, read-out: Activity
Outline: (§1)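 Cells exposed to 50 µM compound (fresh medium) for 48 h at 37 °C, 5% CO2; untreated control. Viable cells counted by MTT colorimetric assay. Documented for MiaPaCa-2: DMEM + 10% FBS, 15,000 cells/well, overnight attachment before treatment.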

Capan-2 = experiment: Antiproliferative activity against human Capan2 cells assessed as cell viability at 50 uM after 48 hrs by MTT assay; format: functional; conditions: Capan-2, 48 h, read-out: Activity; outline: as §1
PC-3 = experiment: Antiproliferative activity against human PC3 cells assessed as cell viability at 50 uM after 48 hrs by MTT assay; format: functional; conditions: PC-3, 48 h, read-out: Activity; outline: as §1
MIA PaCa-2 [2] = experiment: Antiproliferative activity against human MIAPaCa2 cells assessed as cell viability after 48 hrs by MTT assay; format: functional, cell-based
Outline: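 MiaPaCa-2 cells in DMEM + 10% FBS, plated at 15,000 cells/well and attached overnight. Medium then replaced with fresh medium holding compound over a dose range; 37 °C, 5% CO2, 48 h. Viable cells determined by MTT colorimetric assay relative to untreated control.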

MIA PaCa-2 [3] = experiment: Induction of apoptosis in human MIAPaCa2 cells assessed as increase in sub-G1/G0 cell fraction at 50 uM after 48 hrs using propidium iodide staining by FACS analysis; format: functional, cell-based
Outline: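 MiaPaCa-2 cells plated at 10^6 per dish, grown overnight, then given fresh medium with 50 µM compound for 48 h; untreated negative control. Cells trypsinized, PBS-washed, fixed overnight in cold 70% ethanol at 4 °C, RNase-treated, propidium iodide stained, and sub-G1/G0 fraction read by flow cytometry. Triplicate samples.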

MIA PaCa-2 [4] = experiment: Induction of apoptosis in human MIAPaCa2 cells assessed as increase in caspase 3/7 activation at 50 uM after 24 hrs by luminescence assay; format: functional, cell-based
Outline: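 MiaPaCa-2 cells plated at 15,000 cells/well and treated 24 h later with 50 µM compound for 24 h. Caspase-Glo 3/7 reagent added; DEVD-containing luminogenic substrate cleavage read as luminescence after 1 h at room temperature. Untreated cells as control.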

Structure (SMILES) | viability at 50 µM (MIA PaCa-2 [1]) [%] | viability at 50 µM (Capan-2) [%] | viability at 50 µM (PC-3) [%] | Activity (MIA PaCa-2 [2]) | Activity (MIA PaCa-2 [3]) | Activity (MIA PaCa-2 [4])
COC(=O)c1nc(Nc2ccc(Cl)cc2)nn1[C@@H]1O[C@H](COC(C)=O)[C@@H](OC(C)=O)[C@H]1OC(C)=O | 43.8 | 59.6 | 60.2 | Dose-dependent effect | Active | Active
COC(=O)c1nc(Nc2cccc(Cl)c2)nn1[C@@H]1O[C@H](COC(C)=O)[C@@H](OC(C)=O)[C@H]1OC(C)=O | 72.4 | 65.8 | 69.8 | – | – | –
Nc1ccn([C@@H]2O[C@H](CO)[C@@H](O)C2(F)F)c(=O)n1 [GEMCITABINE] | 70.4 | 32.7 | – | – | – | –
NC(=O)c1nc(Nc2ccc(F)cc2)nn1[C@@H]1O[C@H](CO)[C@@H](O)[C@H]1O | 68.1 | 62.9 | 67 | – | – | –
Cc1ccc(Nc2nc(C(N)=O)n([C@@H]3O[C@H](CO)[C@@H](O)[C@H]3O)n2)cc1 | 85.6 | 63.9 | 108 | – | – | –
CCCc1ccc(Nc2nc(C(N)=O)n([C@@H]3O[C@H](CO)[C@@H](O)[C@H]3O)n2)cc1 | 103 | 71.5 | 90.3 | – | – | –
COC(=O)c1nc(Nc2cccc(C)c2)nn1[C@@H]1O[C@H](COC(C)=O)[C@@H](OC(C)=O)[C@H]1OC(C)=O | 99.9 | 84.9 | 94.2 | – | – | –
CCCc1ccc(Nc2nc(C(=O)OC)n([C@@H]3O[C@H](COC(C)=O)[C@@H](OC(C)=O)[C@H]3OC(C)=O)n2)cc1 | 103 | 95.9 | 90.2 | – | – | –
NC(=O)c1nc(Nc2cccc(Cl)c2)nn1[C@@H]1O[C@H](CO)[C@@H](O)[C@H]1O | 88.7 | 66.2 | 77.4 | – | – | –
COC(=O)c1nc(Nc2ccc(C)cc2)nn1[C@@H]1O[C@H](COC(C)=O)[C@@H](OC(C)=O)[C@H]1OC(C)=O | 58.6 | 47.1 | 68.6 | Dose-dependent effect | Active | Active
NC(=O)c1nc(Nc2ccc(C(F)(F)F)cc2)nn1[C@@H]1O[C@H](CO)[C@@H](O)[C@H]1O | 100 | 122 | 89.4 | – | – | –
CCc1ccc(Nc2nc(C(=O)OC)n([C@@H]3O[C@H](COC(C)=O)[C@@H](OC(C)=O)[C@H]3OC(C)=O)n2)cc1 | 99 | 90 | 96.1 | – | – | –
COc1ccc(Nc2nc(C(N)=O)n([C@@H]3O[C@H](CO)[C@@H](O)[C@H]3O)n2)cc1 | 126 | 126 | 102 | – | – | –
NC(=O)c1nc(Nc2ccc(Cl)cc2)nn1[C@@H]1O[C@H](CO)[C@@H](O)[C@H]1O | 95.9 | 72.8 | 70.2 | – | – | –
COC(=O)c1nc(Nc2ccc(SC)cc2)nn1[C@@H]1O[C@H](COC(C)=O)[C@@H](OC(C)=O)[C@H]1OC(C)=O | 85.4 | 88.1 | 106 | – | – | –
CC(=O)O[C@H]1C(=O)[C@@]2(C)[C@H]([C@H](OC(=O)c3ccccc3)[C@]3(O)C[C@H](OC(=O)[C@H](O)[C@@H](NC(=O)c4ccccc4)c4ccccc4)C(C)=C1C3(C)C)[C@]1(OC(C)=O)CO[C@@H]1C[C@@H]2O [PACLITAXEL] | – | – | 41.3 | – | – | –
COC(=O)c1nc(Nc2ccc(F)cc2)nn1[C@@H]1O[C@H](COC(C)=O)[C@@H](OC(C)=O)[C@H]1OC(C)=O | 80.2 | 79.8 | 84.7 | – | – | –
CSc1ccc(Nc2nc(C(N)=O)n([C@@H]3O[C@H](CO)[C@@H](O)[C@H]3O)n2)cc1 | 98.6 | 71.1 | 92.1 | – | – | –
COC(=O)c1nc(Nc2ccccc2)nn1[C@@H]1O[C@H](COC(C)=O)[C@@H](OC(C)=O)[C@H]1OC(C)=O | 138 | 96.2 | 91 | – | – | –
NC(=O)c1nc(Nc2ccccc2)nn1[C@@H]1O[C@H](CO)[C@@H](O)[C@H]1O | 68 | 46.6 | 73.9 | – | – | –
COC(=O)c1nc(Nc2ccc(OC)cc2)nn1[C@@H]1O[C@H](COC(C)=O)[C@@H](OC(C)=O)[C@H]1OC(C)=O | 96.4 | 72 | 85.6 | – | – | –
CCc1ccc(Nc2nc(C(N)=O)n([C@@H]3O[C@H](CO)[C@@H](O)[C@H]3O)n2)cc1 | 99.8 | 66 | 91.4 | – | – | –
Cc1cccc(Nc2nc(C(N)=O)n([C@@H]3O[C@H](CO)[C@@H](O)[C@H]3O)n2)c1 | 100 | 76.3 | 96.2 | – | – | –
COC(=O)c1nc(Nc2ccc(C(F)(F)F)cc2)nn1[C@@H]1O[C@H](COC(C)=O)[C@@H](OC(C)=O)[C@H]1OC(C)=O | 98.6 | 64.4 | 88.4 | – | – | –
